{
  "source": "ChEMBL document CHEMBL4364260",
  "about": "“Discovery of Ziresovir as a Potent, Selective, and Orally Bioavailable Respiratory Syncytial Virus Fusion Protein Inhibitor” (J Med Chem, 2019)",
  "key": {"[1]": {"test": "Oral bioavailability in Wistar-Han rat at 10 mg/kg administered as single dose via gavage and measured up to 24 hrs by LC/MS/MS analysis", "format": "ADME, organism-based", "conditions": "in vivo", "outline": "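Male Wistar-Han rats, single dose, 2 mg/kg iv and 10 mg/kg po, run by standard procedures.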"}, "[2]": {"tested_on": "Human orthopneumovirus", "test": "Antiviral activity against Human respiratory syncytial virus B18537 infected in human Hep2 cells assessed as reduction in virus induced cytopathic effect in presence of 10% FBS after 5 days by CCK-8 assay", "format": "functional, organism-based", "conditions": "subgroup B / strain 18537, HEp-2, 120 h", "outline": "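HEp-2 cells seeded at 6000/well and infected the next day at MOI 0.02, a dose that gives about 90% CPE by day 5. Serial compound dilutions were present throughout, in standard medium with 10% FBS. Viability was read by CCK-8 at day 5, and EC50 is the concentration that cuts CPE by 50%.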"}},
  "data": [
    {"smiles": "Cc1ccc2nc(N3CCS(=O)(=O)c4ccccc4C3)nc(NCC3(N)COC3)c2c1", "note": "[ZIRESOVIR]", "values": [
      {"measurement": "bioavailability", "setting": "[1]", "value": 32, "unit": "%"},
      {"measurement": "EC50", "setting": "[2]", "value": 2, "unit": "nM"},
      {"measurement": "EC90", "setting": "[2]", "value": 3, "unit": "nM"}
    ]}
  ]
}
